Measurements: ChEMBL document CHEMBL2396611, “Synthesis and mechanism of hypoglycemic activity of benzothiazole derivatives” (J Med Chem, 2013)
Activity calls are given as the source filed them. The rule behind the calls is not given here.

Experiments:
[1] = biological target: 5'-AMP-activated protein kinase catalytic subunit alpha-2 (Rattus norvegicus) (UniProt Q09137); assay: Activation of AMPK in rat L6 cells assessed as increase of [3H]dGlc uptake at 25 uM up to 24 hrs; type: cell-based
Summary of the method: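 Fully differentiated L6 myotubes preincubated 24 h in αMEM with 2% FCS and 23.0 mmol/L D-glucose, then 4 h serum-free with 0.5% BSA. Compound or DMSO vehicle given for the indicated times or concentrations. Uptake read after 5 min at room temperature in PBS pH 7.4 with 0.1 mmol/L dGlc and 1.3 μCi/mL [3H]dGlc, by scintillation of SDS lysates. Zero-time basal rate set as 100%; n=6.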

[2] = biological target: 5'-AMP-activated protein kinase catalytic subunit alpha-2 (Rattus norvegicus) (UniProt Q09137); assay: Activation of AMPK in rat L6 cells assessed as increase of [3H]dGlc uptake at 25 uM after 5 hrs in presence of insulin; type: cell-based
Summary of the method: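 Myotubes in serum-free αMEM with 0.5% BSA and 23.0 mM D-glucose for 9 h. Compound 25 μM or DMSO (0.1% v/v) given for the last 5 h; insulin 100 nM for the last 20 min. [3H]dGlc uptake read as 5-min PBS pulse with 0.1 mmol/L dGlc; basal rate taken as 100%.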

Mus musculus = assay: Antidiabetic activity in KKAy mouse assessed as reduction of blood glucose level at 30 to 75 mg/kg, sc bid for 4 days measured on day 1 relative to control; type: functional; set-up: scale not given: the % may be the effect or the level left; settings: dose mg/kg 30-75; route subcutaneous
Summary of the method: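 Hyperglycemic KKAy mice injected s.c. twice daily for 4 days with compound at 30 or 75 mg/kg suspended in sesame oil; controls received sesame oil (150 µl). Blood glucose measured at the indicated times, with day-zero levels taken as 100%. n=10 per group, mean ± SEM, compared with oil-treated group.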

[3] = biological target: 5'-AMP-activated protein kinase catalytic subunit alpha-2 (Rattus norvegicus) (UniProt Q09137); assay: Activation of AMPK in rat L6 cells assessed as increase of [3H]dGlc uptake after 5 hrs in presence of Akt/PKB inhibitor 1,3-dihydro-1-(1-((4-(6-phenyl-1Himidazo[4,5-g]quinoxalin-7-yl)phenyl)methyl)-4-piperidinyl)-2H-benzimidazol-2-one trifluoroacetate salt hydrate; type: cell-based
Summary of the method: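 Myotubes treated with compound, insulin or vehicle in the absence or presence of 100 nM wortmannin or 100 nM Akt/PKB inhibitor, each added 30 min before compound or insulin. Compound C 5 μM was added 5 h before the uptake assay. Rate then measured by the standard 5-min [3H]dGlc uptake assay.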

L6 = assay: Increase of myc-tagged GLUT1 translocation in rat L6 cell plasma membrane at 25 uM after 30 mins to 5 hrs by colorimetric analysis; type: functional, cell-based
Summary of the method: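 L6 lines stably carrying GLUT4myc or GLUT1myc, treated 5 h with test agent or DMSO; insulin given for 30 min. Live myotubes incubated with rabbit anti-c-Myc (1:200), washed, fixed in 3% formaldehyde, then HRP anti-rabbit IgG (1:2000). Developed with OPD and read at 492 nm to give relative surface transporter abundance.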

5'-AMP-activated protein kinase catalytic subunit alpha-2 (Rattus norvegicus), sequence (Q09137 whole entry): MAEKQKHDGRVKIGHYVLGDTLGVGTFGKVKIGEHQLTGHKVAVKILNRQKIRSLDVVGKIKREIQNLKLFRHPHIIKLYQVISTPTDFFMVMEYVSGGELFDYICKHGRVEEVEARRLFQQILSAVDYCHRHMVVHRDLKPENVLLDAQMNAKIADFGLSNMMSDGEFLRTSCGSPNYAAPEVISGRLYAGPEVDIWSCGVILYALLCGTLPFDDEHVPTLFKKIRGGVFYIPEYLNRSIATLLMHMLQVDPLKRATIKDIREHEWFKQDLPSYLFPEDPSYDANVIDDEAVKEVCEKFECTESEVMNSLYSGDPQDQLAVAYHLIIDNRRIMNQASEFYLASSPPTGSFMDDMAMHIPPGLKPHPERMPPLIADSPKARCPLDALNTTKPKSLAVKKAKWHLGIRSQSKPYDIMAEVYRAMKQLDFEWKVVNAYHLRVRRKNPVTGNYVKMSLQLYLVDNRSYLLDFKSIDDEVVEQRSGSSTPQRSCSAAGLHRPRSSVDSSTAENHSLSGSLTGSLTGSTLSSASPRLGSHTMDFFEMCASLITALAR

SMILES: CCOc1ccc2nc(SCc3nc4ccccc4s3)sc2c1
- Activity [1]: Active
- Activity [2]: Active
- Activity (Mus musculus): 30%
- Activity [3]: Active
- Activity (L6): inactive
